Calls of active or inactive are those of the source. No cut-off for these calls is given here.
Key:
[1] = system: Peritoneal macrophage cell; assay: Ability to suppress […] production by LPS-activated peritoneal macrophages form C57BL/6 mice at 4 ug/ml; assay type: functional, cell-based; conditions: Mus musculus
How it was run: (§1)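 Elicited peritoneal macrophages were prepared as for TNF. They were exposed to ethanol-dissolved cannabinoids diluted in DMEM, plus LPS 1 µg/mL, for 24 h. Nitrite in 100 µL supernatant was mixed with an equal volume of Griess reagent for 10 min at room temperature and read at 550 nm. Values came from a nitrite standard curve. Mean ± SD of three pooled experiments.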

[2] = system: Peritoneal macrophage cell; assay: Ability to suppress […] production by LPS-activated peritoneal macrophages form C57BL/6 mice at 8 ug/ml; assay type: functional, cell-based; conditions: Mus musculus; how it was run: as §1
RAW264.7 [3] = assay: Ability to suppress the production of reactive oxygen intermediates by activated RAW 264.7 macrophages from BALB/c mice at 4 ug/ml; assay type: functional
How it was run: (§2)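 RAW 264.7 cells were grown in DMEM with 5% FCS and LPS-activated (1 µg/mL, 24 h). Cells (5 × 10^5 in 0.5 mL) were incubated 24 h with cannabinoids dissolved in ethanol and diluted in Hanks. Luminol and zymosan were then added and chemiluminescence was read immediately. Mean ± SD of three pooled experiments.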

RAW264.7 [4] = assay: Ability to suppress the production of reactive oxygen intermediates by activated RAW 264.7 macrophages from BALB/c mice at 8 ug/ml; assay type: functional; how it was run: as §2
[5] = system: Peritoneal macrophage cell; assay: Ability to suppress TNFalpha production by LPS-activated peritoneal macrophages form C57BL/6 mice at 8 ug/ml; assay type: functional
Cannabinoid receptor 1 = Cannabinoid receptor 1 (Rattus norvegicus, UniProt P20272); assay: Displacement of [3H]HU243 from CB1 receptor in Sabra rat brain
Chain of Cannabinoid receptor 1 (P20272 whole entry): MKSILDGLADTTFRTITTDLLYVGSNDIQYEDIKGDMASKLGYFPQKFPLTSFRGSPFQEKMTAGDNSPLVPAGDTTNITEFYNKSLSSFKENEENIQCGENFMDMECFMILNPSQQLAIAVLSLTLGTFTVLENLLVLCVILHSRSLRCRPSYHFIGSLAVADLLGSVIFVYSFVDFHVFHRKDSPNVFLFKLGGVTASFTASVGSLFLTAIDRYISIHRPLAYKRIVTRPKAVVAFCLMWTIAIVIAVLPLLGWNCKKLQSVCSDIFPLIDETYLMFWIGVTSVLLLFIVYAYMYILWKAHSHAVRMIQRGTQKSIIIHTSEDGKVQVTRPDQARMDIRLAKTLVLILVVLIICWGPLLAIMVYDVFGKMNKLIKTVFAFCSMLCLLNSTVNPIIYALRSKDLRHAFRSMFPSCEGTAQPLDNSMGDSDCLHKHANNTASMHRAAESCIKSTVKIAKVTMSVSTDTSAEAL

[6] = system: Peritoneal macrophage cell; assay: Ability to suppress TNFalpha production by LPS-activated peritoneal macrophages form C57BL/6 mice at 4 ug/ml; assay type: functional, cell-based; conditions: Mus musculus
[7] = system: Peritoneal macrophage cell; assay: Ability to suppress […] production by LPS-activated peritoneal macrophages form C57BL/6 mice at 1 ug/ml; assay type: functional, cell-based; conditions: Mus musculus; how it was run: as §1

SMILES	Activity [1]	Activity [2]	Activity (RAW264.7 [3]; Mus musculus)	Activity (RAW264.7 [4]; Mus musculus)	Activity ([5]; Mus musculus)	Ki (Cannabinoid receptor 1) [nM]	Activity (RAW264.7 [4]) [%]	Activity [6]	Activity [5] [%]	Activity (RAW264.7 [3]) [%]	Activity [7]
C=C(C)[C@@H]1CCC(C)CC1c1c(O)cc(CCCCC)cc1O (some centres not stated)	Active	Active									
CCCCCCC(C)(C)c1cc(O)c(C2C=C(C)CC[C@H]2C(C)C)c(O)c1 (some centres not stated)			inactive	inactive	inactive	124					
C=C(C)[C@@H]1CCC(C)=CC1c1c(O)cc(C(C)(C)CCCCCC)cc1O (some centres not stated)	Active	Active	Active			> 10000	60	Active	73		
CCCCCCC(C)(C)c1cc(O)c(C2CC(C)CC[C@H]2C(C)C)c(O)c1 (some centres not stated)					inactive	17	25				
C=C(C)[C@@H]1CCC(C)=C[C@H]1c1c(O)cc(CCCCC)cc1O [CANNABIDIOL]	Active	Active		Active	Active					12	
CCCCCc1cc(O)c(C2CC(C)CC[C@H]2C(C)C)c(O)c1 (some centres not stated)	Active	Active	Active			145		Active			Active
CCCCCc1cc(O)c(C2C=C(C)CC[C@H]2C(C)C)c(O)c1 (some centres not stated)	Active	Active	Active			> 1000		Active			
